# Screens as filed in PubChem.
# A selection: hits, their analogues and other compounds. The true share with any hit is near 2.8%.
# HTR2A ag: mouse Htr2a agonists via beta-arrestin recruitment, primary screen, cell-based, luminescence. CHO-K1 mHTR2A beta-arrestin complementation; percent of 30 µM serotonin response. activation, % at 7.6 µM. actives 0.66% (n = 360,000);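 active = activation above a run cutoff, the mean activation of all tested compounds plus 3 SD, cut at about 14% in these data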;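 also: 0% = plate median of compound wells and 100% = 30 µM serotonin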
# Target sequence (P35363 whole entry, looked up): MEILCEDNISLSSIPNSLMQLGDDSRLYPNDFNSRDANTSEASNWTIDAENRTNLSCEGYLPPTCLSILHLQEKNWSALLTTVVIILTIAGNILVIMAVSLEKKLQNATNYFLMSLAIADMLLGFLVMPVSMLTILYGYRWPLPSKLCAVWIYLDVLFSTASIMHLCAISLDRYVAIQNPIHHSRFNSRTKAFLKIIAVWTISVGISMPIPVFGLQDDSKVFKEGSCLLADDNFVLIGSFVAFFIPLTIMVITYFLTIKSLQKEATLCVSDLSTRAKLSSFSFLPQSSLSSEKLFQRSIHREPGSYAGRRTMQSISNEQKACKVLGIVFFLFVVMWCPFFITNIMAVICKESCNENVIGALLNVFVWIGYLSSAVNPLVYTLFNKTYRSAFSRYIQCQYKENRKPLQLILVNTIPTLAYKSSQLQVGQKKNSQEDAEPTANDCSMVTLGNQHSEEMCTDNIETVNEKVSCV
# EBI2 block: EBI2 receptor antagonists, beta-arrestin recruitment, primary screen, cell-based, luminescence, 7a,25-OHC stimulation, uHTS. inhibition, % at 5 µM. 7a,25-OHC stimulated. AID 651636, 2012. G-protein coupled receptor 183 (Homo sapiens), P32249. actives 0.81% (n = 360,000); in the data active = inhibition above about 38%;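 also: enzyme fragment complementation signal reports receptor beta-arrestin coupling in cells; 0% = agonist plus DMSO wells and 100% = wells without agonist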
# MC4R antag cAMP: MC4R antagonists of cAMP signaling, primary screen, cell-based, TR-FRET, antagonist arm of biased-ligand search; Melanocortin receptor 4 (Homo sapiens), P32245; actives 0.48% (n = 360,000); inhibition, % at 6.5 µM; MC4R-expressing cells, MTII-stimulated cAMP, LANCE TR-FRET;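 active = inhibition above its plate's cutoff, the mean of tested wells on that plate plus 3 SD, cut at about 29% in these data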;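 also: 0% = Melanotan II alone and 100% = Melanotan II plus saturating MCL0020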
#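 system = U2OS cells with stable human MC4R expression | also added = Melanotan II challenge after compound preincubation | dosing = one concentration, 6.5 µM nominal | incubation = compound 30 min, challenge 1 h, detection 1 h | measured by = TR-FRET with Eu-cAMP and labeled anti-cAMP, 671 nm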
# MC4R ag barr: MC4R agonists recruiting beta-arrestin, primary screen, cell-based, luminescence, agonist arm of biased-ligand search; Melanocortin receptor 4 (Homo sapiens), P32245; U2OS MC4R beta-arrestin complementation; percent of melanotan II response, DMSO zero; activation, % at 8.9 µM; actives 0.98% (n = 360,000);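 active = activation above a per-plate cutoff, the mean activation of sample wells on that plate plus 3 SD, cut at about 8% in these data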
# MC4R barr ag: MC4R beta-arrestin agonists, retest, confirmation, cell-based, luminescence, U2OS | actives 31% (n = 2,400) | activation, % at 8.9 µM | U2OS MC4R beta-arrestin recruitment; scaled DMSO 0%, Melanotan II 100% | AID 602192, 2012 | shares compounds with MC4R ag barr;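 active = mean activation across replicates above the hit cutoff set in the earlier primary screen, cut at about 8% in these data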
# MOR-DOR barr ag: agonists of MOR-DOR heterodimerization, counter-screen for MC4R biased agonist project, cell-based, luminescence. shares compounds with MC4R ag barr. U2OS PathHunter beta-arrestin, beta-gal luminescence; percent of deltorphin B response, DMSO zero. activation, % at 9.2 µM. actives 5.8% (n = 2,400);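 active = mean activation across replicates exceeds the hit threshold derived in the earlier primary screen, cut at about 18% in these data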;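 also: 100% = deltorphin B at 0.9 µM final and 0% = DMSO alone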
# Active calls of the source: *; . = not tested or not shown.
SMILES,HTR2A ag,EBI2 block,MC4R antag cAMP,MC4R ag barr,MC4R barr ag,MOR-DOR barr ag
O=C(Nc1ccc(-c2cn3c(n2)SCC3)cc1)c1ccco1,-4,-8,-1,1,.,.
CCOc1ccc(-c2cc(NC(=O)Cn3ncc4c3-c3ccccc3OC4)on2)cc1OCC,5,11,8,16*,3,8
O=C1CCNc2c(Cl)cc(Cl)cc21,-2,-1,18,-1,.,.
NC(=S)N/N=C/c1cc([N+](=O)[O-])ccc1OCCOc1ccccc1,6,-17,-12,16*,2,4
CCOC(=O)N1CCN(C(=O)COc2ccc([N+](=O)[O-])cc2)CC1,5,28,2,1,.,.
C#Cc1ccc([C@@H]2C=C(C(=O)O)O[C@H](OCc3ccc(CO)cc3)C2)cc1,0,-12,1,1,.,.
COc1cccc(C(=O)C(CCC#N)c2ccccc2)c1 (configuration not stated),6,15,0,0,.,.
Cc1cc(NC(=O)COC(=O)[C@H](Cc2ccccc2)NC(=O)c2ccco2)no1,1,-16,10,-3,.,.
O=[N+]([O-])c1cc(/C=N/O)ccc1SCc1ccccc1Cl,-5,-9,-13,18*,6,6
NC1=NC(=O)/C(=C/c2c(OS(=O)(=O)c3ccc(Cl)cc3)ccc3ccccc23)S1,4,21,7,9.6*,2,5
Cc1cc(C)cc(-n2nnnc2SCC(=O)Nc2nc(-c3ccc(Cl)cc3)cs2)c1,3,8,4,27*,7,3
O=C(CCc1nc2ccccc2c(=O)[nH]1)OCc1ccc(-c2ccccc2)cc1,9,-3,-6,18*,3,6
O=C(Nc1nnc(C2CC2)s1)c1ccc(Cl)c(S(=O)(=O)N2CCc3ccccc3C2)c1,-1,-2,2,11*,4,6
N#Cc1c(C(F)(F)F)cc(-c2cccs2)nc1SCc1ccc(Cl)nc1,0,8,9,16*,6,3
CC(C(=O)OCC(=O)Nc1cccc(S(=O)(=O)N(C)C)c1)N1C(=O)c2ccccc2C1=O (configuration not stated),-4,-2,3,-2,.,.
O=C(COC(=O)C1CCN(c2ccc(C(F)(F)F)cn2)CC1)Nc1cccc(F)c1,-6,0,8,13*,-2,6
C/C(=N\Nc1nncc2ccccc12)c1cccc(OC(F)F)c1,2,8,7,17*,0,6
COc1ccccc1-c1cc(NC(C)=O)c2ncc(-c3cccc(C(C)=O)c3)n2c1,-5,34,-17,11*,18*,4
Cc1ccc(C2=NN3C(C2)c2ccccc2OC32C(=O)Nc3ccccc32)cc1 (configuration not stated),1,17,5,10*,9.1*,20*
COc1cc(Cn2c(-c3nonc3N)nc3ccccc32)ccc1C,-3,1,-25,10*,-4,4
C[C@H]1Cn2cnc(C(=O)NCC(=O)OC(C)(C)C)c2C(=O)N1,-1,4,4,1,.,.
O=C(COc1ccc(Cl)cc1Cl)NNC(=S)Nc1ccc(F)cc1,4,20,3,-1,.,.
O=C(CNC(=S)NC(=O)c1ccc(Br)o1)c1ccccc1,4,1,1,11*,2,6
O=C(O)c1ccc(C2NCC(c3ccccc3Cl)c3c2[nH]c2ccccc32)cc1 (configuration not stated),-2,8,7,-2,.,.
C=CCC[C@H](Cc1ccc(F)cc1)C(=O)OC[C@@H](Cc1c[nH]c2ccccc12)NC(=O)[C@@H](CC=C)CC(=O)N[C@@H](CO)Cc1ccccc1,2,13,18,8,.,.
SMILES,HTR2A ag,EBI2 block,MC4R antag cAMP,MC4R ag barr,MC4R barr ag,MOR-DOR barr ag
Cc1cc(NC(=O)CSc2nnnn2C2CCCC2)no1,4,-6,-1,0,.,.
Cc1nn(Cc2c(F)c(F)c(F)c(F)c2F)c(C)c1NC(=O)c1cccc(COc2ccccc2Cl)c1,0,34,9,17*,6,3
Cc1ccc(C(=O)Nc2cccc(C(F)(F)F)c2)cc1NC(=O)c1c[nH]c2cc(C(F)(F)F)ccc2c1=O,3,2,13,-2,.,.
O=C(O)/C=C/C(=O)Nc1ccc(C2(c3ccc(NC(=O)/C=C/C(=O)O)cc3)c3ccccc3-c3ccccc32)cc1,0,-8,-1,53*,1,1
CN1CCN(CCCNC(=O)c2ccc(/C=C3/Sc4ccccc4N(Cc4cccc(Cl)c4)C3=O)cc2)CC1,-7,0,10,10*,16*,1
Cc1ccc(S(=O)(=O)N2C[C@H]3C(=O)C[C@@H](c4cccc(Cl)c4)N(S(=O)(=O)c4ccc(C)cc4)[C@H]3C[C@H]2c2cccc(Cl)c2)cc1,2,17,3,1,.,.
Cc1ccc(S(=O)(=O)N(C)Cc2ccc(C(=O)N/N=C/c3ccc(OC(F)F)cc3)cc2)cc1,-1,12,-1,25*,3,12
O=C(CSCc1cccc(Br)c1)N=Nc1c(O)[nH]c2ccccc12,0,-6,-3,0,.,.
CCOC(=O)c1c(-c2ccc(C)o2)csc1NC(=O)CN1CCOCC1,2,8,5,-1,.,.
CC(C)C[C@@H](NC(=O)C1CCC(CNC(=O)[C@@H]2CCCN2C(=O)OC(C)(C)C)CC1)C(=O)O (some centres not stated),3,-1,-5,-1,.,.
Cc1ccc(CCNC(=O)C2CCN(S(=O)(=O)c3cccc4nonc34)CC2)cc1,2,1,2,7,.,.
O=C(Cc1cccs1)Nc1cccc(-c2nc3cc4ccccc4cc3[nH]2)c1,-7,17,19,11*,14*,6
Cn1cnnc1SCC(=O)Nc1ccc2nc(SCc3cccc4ccccc34)sc2c1,2,16,10,9.6*,3,3
O=C(COC(=O)/C=C/c1ccc([N+](=O)[O-])cc1)NC(c1ccccc1)c1ccccc1,0,33,5,12*,2,1
CC(=O)Nc1cc(-c2ccc(F)cc2)cn2c(-c3ccc(F)c(Cl)c3)cnc12,-4,21,17,19*,18*,5
COc1ccc(C(=S)N2CCOCC2)cc1OS(=O)(=O)c1ccccc1[N+](=O)[O-],-5,1,-4,1,.,.
